Assay outcomes as filed in PubChem.
M1 antagonist – M1 muscarinic receptor (rat) antagonism; CHO-M1 cells, Fluo-4 calcium, ACh EC80 antagonist mode; active compounds read low; hit rate 3.4% among 64,000; B-score at 10 µM; AID 628;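 active means calcium fluorescence response, raw or row-and-column corrected B-score, differing from the plate sample mean either way at a set confidence level, mostly lower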
SF1 activator – activators of human nuclear receptor SF-1. Q13285. CHO-K1 Gal4-SF-1 LBD luciferase reporter; % increase over DMSO SF-1-specific signal. activation, % at 10 µM. hit rate 1.9% among 65,000. AID 522;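 active means activation above the mean activation of all tested compounds plus 3 SD, cut at about 50% in these data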
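Test system: transient Gal4-SF-1 LBD reporter, CHO-K1; Amount: 4,000 CHO-K1 cells per well; Doses: 10 µM only; Timing: compound exposure 20 h at 37 °C; Signal: luciferase light emission; Read-out basis: percent activation relative to DMSO median and mock-transfected background; Control set: DMSO negative control and −SF1 background wells; Replicates: one test per compound.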
M1 ag – M1 muscarinic receptor agonism; CHO-M1 cells, Fluo-4 calcium fluorescence, agonist mode; active compounds read high; B-score at 10 µM; hit rate 3% among 64,000;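 active means fluorescence rise, raw or as B-score row- and column-corrected plate score, outside the 99.7% band of its plate's samples, either direction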
S1P3 agonist – agonists of human S1P3 receptor; Q99500; S1P3 NFAT-BLA reporter cells, agonism, FRET ratio; relative to 1 µM S1P, basal subtracted; activation, % at 4.5 µM; hit rate 0.1% among 60,000;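 active means activation above the screen-wide mean plus 3 SD, cut at about 4.5% in these data, passing the limit was not always enough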
Target sequence (Q99500 whole entry, looked up): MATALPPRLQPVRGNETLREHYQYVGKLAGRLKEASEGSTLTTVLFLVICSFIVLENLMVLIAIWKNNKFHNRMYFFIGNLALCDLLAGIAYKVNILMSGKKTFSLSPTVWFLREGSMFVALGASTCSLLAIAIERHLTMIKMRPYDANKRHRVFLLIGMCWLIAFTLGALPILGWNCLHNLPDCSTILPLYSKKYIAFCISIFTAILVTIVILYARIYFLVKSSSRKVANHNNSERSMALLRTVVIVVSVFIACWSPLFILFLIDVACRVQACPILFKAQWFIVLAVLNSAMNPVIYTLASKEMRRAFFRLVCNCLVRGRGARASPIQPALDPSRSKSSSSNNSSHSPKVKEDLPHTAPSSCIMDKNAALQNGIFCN
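Assay system: CHO cells stably expressing human S1P3, Gα16 and NFAT-β-lactamase reporter. Timing: overnight plating, 4 h compound 37 °C, 2 h substrate RT. Signal: β-lactamase FRET emission ratio 460/535 nm. Measure: percent activation versus median 1 µM S1P response, basal-subtracted, per plate. Repeats: primary screen single test, confirmation screen in triplicate.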
RORa activator – activates the human nuclear receptor RORA. P35398. CHO-K1 Gal4-RORA LBD luciferase reporter, luminescence; percent increase over mock-subtracted basal signal. activation, % at 10 µM. hit rate 1.5% among 65,000;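 active means activation above the mean of all tested compounds plus 3 SD, cut at about 49% in these data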;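 further: 0% = DMSO-treated RORA cells and 100% = added signal equal to DMSO minus mock-transfected cells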
S1P1 ag-PAM – S1P1 (human) agonism or agonism potentiation; P21453; S1P1 CRE-bla cells, forskolin, beta-lactamase FRET, potentiator mode; S1P1 agonist co-added at EC20, 2 nM; 100% = saturating reference agonist, 0% = basal; activation, % at 9.5 µM; hit rate 0.57% among 56,000; AID 449;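 active means activation above a cutoff set at the mean activation of all tested compounds plus 3 SD, cut at about 54% in these data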;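 further: forskolin at 4 µM as EC80 and the EC20 agonist is SEW2871; 100% = SEW2871 at its EC100 plus forskolin at EC80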
M1 ag confirm – rat M1 muscarinic agonism, confirmation; shares compounds with M1 ag; CHO-M1 cells, Fluo-4 calcium fluorescence, agonist mode; actives lie on both sides; fluorescence change (max-min) at 10 µM; hit rate 19% among 1,700;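 active means fluorescence change differs from the solvent-only DMSO control mean at a set confidence level in both duplicate runs; inconclusive means differs from solvent-only control mean in just one of two runs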;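 further: an EC20 dose of acetylcholine follows compound addition during the same imaging run; raw fluorescence intensity difference in instrument units with no normalization to controls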
M4 ag counter – activates rat M4 receptor in counter-screen for M1 agonists; shares compounds with M1 ag; AID 1741; fluorescence change (max-min) at 10 µM; CHO M4/Gqi5 cells, Fluo-4 calcium fluorescence, agonist mode; actives lie on both sides; hit rate 9% among 1,700;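 active means fluorescence change differing from the plate's solvent-only control wells at 99.7% confidence in both duplicates, whether higher or lower; inconclusive means differs from solvent controls in only one of two duplicates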
The depositor's hits bear a star; ? = inconclusive; · = no result shown. Only some compounds are listed: those with a hit (about 8.8% of all), similar ones and a draw of the others.

SMILES	M1 antagonist	SF1 activator	M1 ag	S1P3 agonist	RORa activator	S1P1 ag-PAM	M1 ag confirm	M4 ag counter
COc1ccc(-n2c(C)cc(C(=O)COC(=O)Cn3cnc4ccccc43)c2C)cc1	-3.4*	3	5.5*	-1	0	58	?	-37
COc1ccc(-c2c3c(=O)n(C)c(=O)n(C)c3cn2C2CCCCC2)cc1	-0.2	-10	1.3	0	2	1	·	·
CCCCS(=O)(=O)Nc1ccc(Cc2ccncc2)cc1	0.047	14	3.2*	-1	-18	0	?	-39
CCCS(=O)(=O)N1CCCC(C(=O)NCC2CCCO2)C1 (stereo not given)	0.0075	-12	0.063	-1	-18	-34	·	·
COC(=O)c1cccc(NC(=O)CSc2nnc(COc3ccc(C#N)cc3)n2-c2ccccc2)c1	-0.11	-2	3.6*	0	-8	5	?	-49
CCOC(=O)C1CCCN(c2c(NCCc3ccc(S(N)(=O)=O)cc3)c(=O)c2=O)C1 (stereo not given)	-1.2	-7	2.3*	-1	-6	-21	-11	-14
C[C@H](NC(=O)NCc1cccs1)C(=O)O	0.15	-13	-0.21	-1	6	13	·	·
Cc1ccc(S(=O)(=O)Cc2cccc(C(=O)N3CCOCC3)c2)cc1	0.28	2	0.59	-1	-20	-19	·	·
CC(C)Oc1ccc(C(=O)Nc2ccc(N(C)C)cc2)cc1	0.17	21	-0.097	-2	2	32	·	·
CCOC(=O)N1C(=O)c2cc(OC)ccc2S1(=O)=O	-0.00031	-6	3.2*	0	-21	1	?	?
O=C(CSc1nnc(-c2ccccn2)n1Cc1ccccc1)NC1CCCC1	0.29	-1	0.012	0	4	-6	·	·
c1ccc(CN2CCN(c3ncnc4c3[nH]c3ccccc34)CC2)cc1	-2.7*	-50	3.9*	-6	-67	63*	-1.9	?
Cc1ccc(Cl)cc1N1CCN(C(=O)Cn2ccc3ccccc3c2=O)CC1	-0.047	-11	8.7*	0	-3	29	3.7	-26
O=C(CCn1c(=S)[nH]c2cc3c(cc2c1=O)OCO3)N1CCN(C2CCCCC2)CC1	-0.0094	7	-0.89	·	-8	·	·	·
Cc1ccc(-n2ncc(C#N)c2/N=C/N2CCN(C)CC2)cc1	-0.17	-8	0.058	-1	16	-7	·	·
Cn1c2ccccc2c2c(C(=O)NCC3CCCO3)cn(C3CCCC3)c(=O)c21 (stereo not given)	0.0061	-6	8.8*	·	-9	·	-9.8	-63
Cc1cc(NC(=O)CCC2CCCC2)no1	-0.42	11	-1.1	0	-5	-8	·	·
COCc1[nH]nc2c1C(c1ccccc1Cl)C(C#N)=C(N)O2 (stereo not given)	0.045	-7	1.5*	·	-13	·	-8.9	-18
CCOC(=O)N1CC=C2C(C#N)=C(N)C(C#N)(C#N)[C@H](c3ccccc3OCC)[C@H]2C1	1.6	-2	-0.013	0	16	-16	·	·
Cc1ccc(CNC(=O)CCNC(=O)Cn2ccc3ccccc3c2=O)o1	0.56	-6	-0.33	·	-6	·	·	·
CC(=O)c1ccc(OCCCC(=O)OCC(=O)N2CCN(c3ccccc3)CC2)cc1	-0.73	15	9.3*	0	-8	4	-0.8	-75
CC(=O)c1ccc(NC(=O)CSc2nnc(-c3ccoc3C)n2Cc2ccccc2)cc1	-1.1	15	27*	-1	40	35	?	-75*
COc1cc(OC)cc(C(=O)N2CCC(N3CCCCCC3)CC2)c1	-0.01	-1	-0.7	-5	-24	-5	·	·
CCOc1ccccc1C1CC(c2ccc(F)cc2)Nc2nc(N)nn21 (stereo not given)	-0.17	-6	-1.5	-1	6	-10	·	·
CN1/C(=C\C(=O)c2ccco2)C(C)(C)c2ccccc21	0.054	-14	0.044	2	-12	26	·	·
